Active and inactive are the calls of the source. The calls are words filed in the database; no cut-off is given here.
Key:
[1] = biological target: Indoleamine 2,3-dioxygenase 1 (Homo sapiens, UniProt P14902); assay: Inhibition of indoleamine 2,3-dioxygenase in aerobic condition
[2] = Cytotoxicity against mouse EMT6/KU cells in aerobic condition for 5 hrs measured after 7 to 10 days; assay type: functional, cell-based
How it was run: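 Late-log cells were plated at 10^3, 5×10^2 or 2×10^2 per dish and grown 24 h. Drug in DMSO diluted in medium was then given in a CO2 incubator at 37 °C for 5 h. After washout, colonies grew 7–10 days and were methanol-fixed, Giemsa-stained and counted.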

[3] = Cytotoxicity against mouse EMT6/KU cells in hypoxic condition for 5 hrs measured after 7 to 10 days; assay type: functional, cell-based
How it was run: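 Drug medium (DMSO stock diluted in medium) was added and the cells were held 5 h at 37 °C in a hypoxic chamber flushed with 5% CO2/95% N2. After drug removal, colonies grew 7–10 days, then were methanol-fixed, Giemsa-stained and counted for surviving fraction.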

[4] = Hypoxic cytotoxicity ratio of IC50 for mouse EMT6/KU cells in aerobic condition to IC50 for mouse EMT6/KU cells in hypoxic condition; assay type: functional
How it was run: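 IC50 values came from clonogenic survival of EMT6/KU cells after 5 h drug exposure at 37 °C, either aerobic (CO2 incubator) or hypoxic (5% CO2/95% N2 chamber), with Giemsa-stained colonies counted after 7–10 days. The ratio is IC50(aerobic)/IC50(hypoxic).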

| Structure (SMILES) | Ki [1] | IC50 [2] | IC50 [3] | Ratio IC50 [4] | Activity [1] |
| --- | --- | --- | --- | --- | --- |
| Cn1cc(C[C@H](NC(=O)OC(C)(C)C)C(=O)NCCCCNc2nc3ccccc3[n+]([O-])n2)c2ccccc21 | 87.1 µM | 36 µM | 33 µM | 1.1 | – |
| Cn1cc(C[C@H](NC(=O)OC(C)(C)C)C(=O)NCCCCCNc2nc3ccccc3[n+]([O-])n2)c2ccccc21 | 76.3 µM | 42 µM | 33 µM | 1.3 | – |
| O=C(NCCCCCNc1n[n+]([O-])c2ccccc2[n+]1[O-])C(F)(F)F | – | – | – | – | inactive |
| Nc1n[n+]([O-])c2ccccc2[n+]1[O-] [TIRAPAZAMINE] | – | 38 µM | 12 µM | 3.2 | inactive |
| Cn1cc(C[C@H](NC(=O)OC(C)(C)C)C(=O)NCCCCNc2n[n+]([O-])c3ccccc3[n+]2[O-])c2ccccc21 | 367 µM | > 40 µM | 8 µM | >5 | – |
| Cn1cc(C[C@H](NC(=O)OC(C)(C)C)C(=O)O)c2ccccc21 | – | – | – | – | inactive |
| O=C(NCCCCNc1n[n+]([O-])c2ccccc2[n+]1[O-])C(F)(F)F | – | – | – | – | inactive |
| O=C(NCCCCNc1nc2ccccc2[n+]([O-])n1)C(F)(F)F | – | – | – | – | inactive |
| Cn1cc(C[C@H](NC(=O)OC(C)(C)C)C(=O)NCCCCCNc2n[n+]([O-])c3ccccc3[n+]2[O-])c2ccccc21 | 197 µM | 35 µM | 7.1 µM | 4.9 | – |
| O=C(NCCCCCNc1nc2ccccc2[n+]([O-])n1)C(F)(F)F | – | – | – | – | inactive |
| Nc1nc2ccccc2[n+]([O-])n1 | – | > 80 µM | > 40 µM | – | inactive |

Source: ChEMBL document CHEMBL1151788, “Synthesis and biological activity of 1-methyl-tryptophan-tirapazamine hybrids as hypoxia-targeting indoleamine 2,3-dioxygenase inhibitors” (Bioorg Med Chem, 2008)
